Assay results pooled from the literature.
Protocols differ between the studies behind these lines.
Target: Angiopoietin-1 receptor (TEK, Homo sapiens, UniProt Q02763)

SMILES | test | conditions | measurement | result
Cn1cncc1[C@@](O)(COc1ccc(C#N)cc1-c1ccc(OC(F)(F)F)cc1)c1ccc(C#N)cc1 | cell-free assay, competition with immobilised ligand | 1 µM | remaining binding | 92%
COc1ncccc1-c1cnn2ccc(N3CCN(C(=O)OC(C)C)CC3)nc12 | binding, competition with immobilised ligand | 1 µM | remaining binding | 98%
COCc1c(-c2cc3cc(C)cc(OC)c3s2)c2c(N)ncnn2c1CN1CCNC(=O)C1 | cell-free assay, competition with immobilised ligand | 1 µM | inhibition | 89%
O=c1[nH]c2ccccc2n1C1CCN(Cc2ccc(-c3[nH]c4cc5ncnc5cc4nc3-c3ccccc3)cc2)CC1 | cell-free assay | 0.5 µM | remaining signal | 102%
Cn1cc(-c2cc(F)cc(N3CCn4c(cc5c4CCCC5)C3=O)c2CO)cc(Nc2ccc(N3CCN(C4COC4)CC3)cn2)c1=O | enzyme activity, inhibitor | 0.1 µM | inhibition | 7%
COc1cc(Nc2ncc(F)c(Nc3ccc4c(n3)NC(=O)C(C)(C)O4)n2)cc(OC)c1OC | binding | 10 µM | inhibition | 94%
CC(C)(C)c1cc(C=C(C#N)C#N)cc(Br)c1O | enzyme activity, inhibitor | 0.5 µM | remaining activity | 97.9%
Cc1nn(C)cc1-c1nc2c(N3CCN(Cc4ccc(Cl)cc4)CC3)c(Cl)cnc2[nH]1 | binding, competition with immobilised ligand | 1 µM | remaining binding | 56%
Nc1ncc(-c2nc(N3CCOCC3)nc(N3CCOCC3)n2)c(C(F)F)n1 | cell-free assay, competition with immobilised ligand | 10 µM | remaining binding | 99%
O=C(NCc1ncc(C(F)(F)F)cc1Cl)c1ccc2c(c1)C1(CCS(=O)(=O)CC1)[C@@H](C1CC1)N2S(=O)(=O)c1ccc(F)cc1 | cell-free assay, competition with immobilised ligand | 1 µM | remaining binding | 96%
